# Data: ChEMBL document CHEMBL4699407, “Isoquinoline thiosemicarbazone displays potent anticancer activity with in vivo efficacy against aggressive leukemias” (RSC Med Chem, 2020)
# pIC50: −log10 of the molar value. Calls of active or inactive are those of the source. No cut-off for these calls is given here.
# Columns and labels:
# MIA PaCa-2 [1] = assay: Cytotoxicity against human MIA PaCa2 cells assessed as reduction in cell viability at 25 nM in presence of Zn2+ incubated for 72 hrs by cell titer-glo luminescent cell viability assay; type: functional, cell-based
# Summary of the method: (§1)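 MIAPACA2 cells were exposed to compound for 72 h with 20 μM Fe(II) or Zn(II) supplement. Proliferation was read by CellTiter-Glo ATP luminescence.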
# ASPC1 = assay: Cytotoxicity against human ASPC1 cells assessed as reduction in cell viability in presence of Cu2+ incubated for 72 hrs by cell titer-glo luminescent cell viability assay; type: functional, cell-based; settings: ASPC1, 72 h
# Summary of the method: (§2)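 Cells were grown in DMEM or RPMI with 10% FBS, without antibiotics, at 37 °C, 20% O2, 5% CO2. Adherent lines were seeded at 500 cells/well. Serially diluted compound was given with 20 μM Cu(II) (CuCl2) for 72 h; leukemia models received pre-formed 1:1 copper complex. ATP was read by CellTiter-Glo luminescence. IC50 is relative to DMSO-treated cells.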
# MIA PaCa-2 [2] = assay: Induction of apoptosis in human MIA PaCa-2 cells assessed as decrease in viable cells at 25 nM incubated for 72 hrs by annexin V and propidium iodide staining based flow cytometry analysis relative to control; type: functional
# Summary of the method: (§3)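 Cells given 25 nM compound with or without 20 μM Cu(II) and/or the ATR inhibitor VE-822 at 250 nM for 72 h. Stained with annexin V-FITC and propidium iodide, then analysed on a five-laser flow cytometer to score viable, early apoptotic, late apoptotic and necrotic fractions against vehicle.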
# MIA PaCa-2 [3] = assay: Induction of DNA damage in human MIA PaCa-2 cells assessed as increase in CHEK2 phosphorylation at 10 nM in presence of Cu2+ incubated for 48 hrs by immunoblot assay; type: functional, cell-based
# Summary of the method: (§4)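 Treated with 10 nM compound plus 20 μM Cu(II). Lysed in RIPA buffer with protease and phosphatase inhibitors, then sonicated and centrifuged at 20 000g, 4 °C. Protein measured by micro BCA, and equal amounts run on bis-tris gels. Primary antibodies in 5% BSA/TBST; HRP-linked anti-rabbit or anti-mouse secondaries at 1:2500. Chemiluminescent detection on film; representative blot.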
# MIA PaCa-2 [4] = assay: Induction of DNA damage in human MIA PaCa-2 cells assessed as decrease in ATP level at 25 nM in presence of Cu2+ incubated for 48 hrs by LC-MS/MS analysis; type: functional, cell-based
# Summary of the method: (§5)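 MIAPACA2 cells were given 25 nM compound plus 20 μM Cu(II) for 48 h in glucose-free DMEM with 10% dialyzed FBS and 11 mM [U-13C6]glucose. Nucleotide pools were quantified by LC-MS/MS with multiple reaction monitoring. Mean ± SD, n = 3, two-way ANOVA with Bonferroni correction.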
# MIA PaCa-2 [5] = assay: Induction of ROS generation in human MIA PaCa-2 cells at 25 nM in presence of Cu2+ incubated for 24 hrs by CM-H2DCFDA staining based flow cytometry analysis; type: functional, cell-based
# Summary of the method: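 Treated with 25 nM compound ± 20 μM Cu(II) for 24 h. Cells loaded with 5 μM CM-H2DCFDA for 30 min, spun at 450g for 4 min, and returned to medium containing compound and/or Cu(II) for 30 min. Then spun, resuspended in PBS and read by flow cytometry as mean fluorescence intensity. Mean ± SD, n = 2, Student t-test.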
# BXPC-3 = assay: Cytotoxicity against human BXPC-3 cells assessed as reduction in cell viability in presence of Cu2+ incubated for 72 hrs by cell titer-glo luminescent cell viability assay; type: functional, cell-based; settings: BXPC-3, 72 h; summary of the method: as §2
# MIA PaCa-2 [6] = assay: Induction of apoptosis in human MIA PaCa-2 cells assessed as increase in necrotic cells at 25 nM in presence of Cu2+ incubated for 72 hrs by annexin V and propidium iodide staining based flow cytometry analysis relative to control; type: functional; summary of the method: as §3
# MIA PaCa-2 [7] = assay: Induction of apoptosis in human MIA PaCa-2 cells assessed as increase in late apoptotic cells at 25 nM in presence of Cu2+ and ATRi incubated for 72 hrs by annexin V and propidium iodide staining based flow cytometry analysis relative to control; type: functional; summary of the method: as §3
# MIA PaCa-2 [8] = assay: Cytotoxicity against human MIA PaCa2 cells assessed as reduction in cell viability in presence of Cu2+ incubated for 72 hrs by cell titer-glo luminescent cell viability assay; type: functional, cell-based; settings: MIA PaCa-2, 72 h; summary of the method: as §2
# [9] = Cytotoxicity against human PaTu 8902 cells assessed as reduction in cell viability in presence of Cu2+ incubated for 72 hrs by cell titer-glo luminescent cell viability assay; type: functional, cell-based; settings: PaTu 8902, 72 h; summary of the method: as §2
# [10] = Cytotoxicity against human SUIT-2 cells assessed as reduction in cell viability in presence of Cu2+ incubated for 72 hrs by cell titer-glo luminescent cell viability assay; type: functional, cell-based; settings: SUIT-2, 72 h; summary of the method: as §2
# MIA PaCa-2 [11] = assay: Induction of DNA damage in human MIA PaCa-2 cells assessed as decrease in TTP level at 25 nM in presence of Cu2+ incubated for 48 hrs by LC-MS/MS analysis; type: functional, cell-based; summary of the method: as §5
# MIA PaCa-2 [12] = assay: Induction of DNA damage in human MIA PaCa-2 cells assessed as increase in CHEK1 phosphorylation at 10 nM in presence of Cu2+ incubated for 48 hrs by immunoblot assay; type: functional, cell-based; summary of the method: as §4
# MIA PaCa-2 [13] = assay: Cytotoxicity against human MIA PaCa2 cells assessed as reduction in cell viability at 25 nM in presence of Fe2+ incubated for 72 hrs by cell titer-glo luminescent cell viability assay; type: functional, cell-based; summary of the method: as §1
# MIA PaCa-2 [14] = assay: Induction of apoptosis in human MIA PaCa-2 cells assessed as increase in necrotic cells at 25 nM in presence of ATRi incubated for 72 hrs by annexin V and propidium iodide staining based flow cytometry analysis relative to control; type: functional; summary of the method: as §3
# HPAF-II = assay: Cytotoxicity against human HPAF-II cells assessed as reduction in cell viability in presence of Cu2+ incubated for 72 hrs by cell titer-glo luminescent cell viability assay; type: functional, cell-based; summary of the method: as §2
# MIA PaCa-2 [15] = assay: Induction of apoptosis in human MIA PaCa-2 cells assessed as increase in necrotic cells at 25 nM in presence of Cu2+ and ATRi incubated for 72 hrs by annexin V and propidium iodide staining based flow cytometry analysis relative to control; type: functional; summary of the method: as §3
# MIA PaCa-2 [16] = assay: Induction of apoptosis in human MIA PaCa-2 cells assessed as decrease in viable cells at 25 nM in presence of ATRi incubated for 72 hrs by annexin V and propidium iodide staining based flow cytometry analysis relative to control; type: functional; summary of the method: as §3
# MIA PaCa-2 [17] = assay: Induction of apoptosis in human MIA PaCa-2 cells assessed as reduction in viable cells at 25 nM in presence of Cu2+ incubated for 72 hrs by annexin V and propidium iodide staining based flow cytometry analysis relative to control; type: functional; summary of the method: as §3
# MIA PaCa-2 [18] = assay: Induction of DNA damage in human MIA PaCa-2 cells assessed as decrease in rGTP level at 25 nM in presence of Cu2+ incubated for 48 hrs by LC-MS/MS analysis; type: functional, cell-based
# Summary of the method: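 Cells in DMEM or RPMI with 10% FBS, 37 °C, 5% CO2. Treated with 25 nM compound plus 20 μM Cu(II) for 48 h. Nucleotide pools quantified by LC-MS/MS with multiple reaction monitoring. Cells were in glucose-free DMEM with 10% dialyzed FBS and 11 mM [U-13C6]glucose for 48 h, and glucose-labeled pools were compared. Mean ± SD, n = 3, two-way ANOVA with Bonferroni correction.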
smiles,measurement,setting,value
CN(C)C(=S)NN=Cc1nccc2cc(F)ccc12,Activity,MIA PaCa-2 [1],inactive
same,pIC50,ASPC1,9.00
same,Activity,MIA PaCa-2 [2],94.9%
same,Activity,MIA PaCa-2 [3],Active
same,Activity,MIA PaCa-2 [4],inactive
same,Activity,MIA PaCa-2 [5],Active
same,pIC50,BXPC-3,9.00
same,Activity,MIA PaCa-2 [6],4.86%
same,Activity,MIA PaCa-2 [7],42.7%
same,IC90,MIA PaCa-2 [8],21.6 nM
same,pIC50,[9],9.00
same,pIC50,[10],9.00
same,Activity,MIA PaCa-2 [11],inactive
same,Activity,MIA PaCa-2 [12],Active
same,Activity,MIA PaCa-2 [13],Active
same,Activity,MIA PaCa-2 [14],7.34%
same,pIC50,HPAF-II,9.00
same,Activity,MIA PaCa-2 [15],4.72%
same,Activity,MIA PaCa-2 [16],64.7%
same,Activity,MIA PaCa-2 [17],77.5%
same,Activity,MIA PaCa-2 [18],Active
